Laboratory results as given in ChEMBL document CHEMBL3603801 (J Med Chem, 2015).

Key:
[1] = Volume of distribution at steady state in rat at 0.5 mg/kg, iv; assay type: ADME, organism-based; conditions: in vivo, read-out: Vdss
[2] = Ratio of drug level in rat brain to plasma at 0.5 mg/kg, iv after 2 hrs; assay type: ADME, organism-based; conditions: brain and plasma, read-out: BPR
Outline: (§1)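 Rats given 0.5 mg/kg iv in 10% DMA + 10% Solutol HS15 + 80% saline, or for some compounds 10% DMA + 10% Solutol HS15 + 80% (30% (2-hydroxypropyl)-β-cyclodextrin in saline). Brain:plasma and CSF:plasma ratios taken at 0.5 and 2 h; quantification limit 1.00 ng/mL.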

[3] = Ratio of drug level in rat cerebrospinal fluid to plasma at 0.5 mg/kg, iv after 2 hrs; assay type: ADME, organism-based, CSF/Plasma; conditions: cerebrospinal fluid and plasma
[4] = Ratio of drug level in rat cerebrospinal fluid to plasma at 0.5 mg/kg, iv after 0.5 hrs; assay type: ADME, organism-based, CSF/Plasma; conditions: cerebrospinal fluid and plasma; outline: as §1
[5] = Ratio of drug level in rat brain to plasma at 0.5 mg/kg, iv after 0.5 hrs; assay type: ADME, organism-based; conditions: brain and plasma, read-out: BPR; outline: as §1
[6] = Apparent permeability across apical to basolateral side of human Caco2 cells; assay type: ADME, cell-based; conditions: Caco-2
Outline: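 Caco-2 monolayer; apparent permeability measured in the apical-to-basolateral direction, with efflux ratio also reported.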

[7] = Oral bioavailability in rat; assay type: ADME, organism-based; conditions: in vivo

SMILES	Vd [1] [L/kg]	Kp at 2 h [2]	Kp at 2 h [3]	Kp at 0.5 h [4]	Kp at 0.5 h [5]	Papp A→B [6] [×10⁻⁶ cm/s]	bioavailability [7] [%]
N#Cc1cc(C#N)cc(-c2cc(-c3ccc(F)cn3)ncn2)c1	3.3	8.2	0.07	0.04	5.5		
Cc1cc(C#N)cc(-c2cc(-n3cccn3)ncn2)c1	2.5	1.9	0.01	0.02	1.7		
N#Cc1cc(Cl)cc(-c2cc(-c3ccc(F)cn3)ncn2)c1	3.7	2.7		0.01	2.9	13	100

More lines, main results first:

Vd [1] [L/kg]	Kp at 2 h [2]	Kp at 2 h [3]	Kp at 0.5 h [4]	Kp at 0.5 h [5]	SMILES	Papp A→B [6] [×10⁻⁶ cm/s]	bioavailability [7] [%]
4.9	6.7		0.01	4.7	N#Cc1ccc(-c2cc(-c3cc(Cl)cc(C#N)c3)ncn2)nc1		
4.4	1.9		0.01	1.7	N#Cc1cc(Cl)cc(-c2cc(-c3ccccn3)ncn2)c1		
